Several values for one entry are separate records, joined by “and”; a condition that tells them apart may be missing. Identical values can stand only once. Like-named read-outs stand apart in the source and are kept apart here. Marks after values point to notes of the source that are not given here. Values belong to the compound of their own block, whether it stands above or below them.
What was measured:
[1] = target: T1, human α-thrombin (Homo sapiens, UniProt P00734); assay type: biochemical; settings: for logIC50 / HS (Hill slope): pH 7.4, 25 °C, Spectrozyme TH; for fold decrease in potency from 9a: ratio of IC50s
[2] = target: T1, human α-thrombin; assay type: biochemical
Outline: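 Human α-thrombin (5 nM) was preincubated with fixed test compound concentrations (0–9.90 μM), either overnight at 25 °C or 2 h at 37 °C, in 20 mM Tris-HCl pH 7.4 with 100 mM NaCl, 2.5 mM CaCl2 and 0.1% PEG8000. Initial rates of Spectrozyme TH hydrolysis (2–80 μM) were read at 405 nm, at under 10% substrate consumption. Standard Michaelis-Menten fit gave KM and VMAX.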

[3] = target: T1, human α-thrombin; assay: Thrombin inhibition by 9a in presence of exosite 1 or exosite 2 ligands; assay type: biochemical
[4] = target: recombinant wild-type thrombin (rWT) (Homo sapiens, UniProt P00734); assay: Inhibition of recombinant thrombin, S2238 hydrolysis assay; assay type: biochemical; settings: overnight 25 °C
Outline: (§1)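 Recombinant wild-type and Ala-mutant thrombins were made in […] form by PCR mutagenesis, expressed in BHK cells, HPC4 immunoaffinity-purified and activated. Active-site concentration came from amidolytic assay and antithrombin titration. Enzyme (1.5–7.5 nM final) was incubated with test compound overnight at 25 °C in pH 7.4 Tris buffer. S2238 was added and initial rate read at 405 nm. At least 9–10 concentrations were fitted by logistic equation for apparent IC50, HS, Y0 and YM. Mutant IC50 is expressed relative to recombinant wild type.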

[5] = target: R93A thrombin (Homo sapiens, UniProt P00734, R452A); assay: as above; assay type: biochemical; settings: overnight 25 °C
Outline: as §1

[6] = target: R97A thrombin (Homo sapiens, UniProt P00734, R456A); assay: as above; assay type: biochemical; settings: overnight 25 °C
Outline: as §1

[7] = target: R101A thrombin (Homo sapiens, UniProt P00734, R461A); assay: as above; assay type: biochemical; settings: overnight 25 °C
Outline: as §1

[8] = target: R126A thrombin (Homo sapiens, UniProt P00734, R486A); assay: as above; assay type: biochemical; settings: overnight 25 °C
Outline: as §1

[9] = target: R165A thrombin (Homo sapiens, UniProt P00734, R533A); assay: as above; assay type: biochemical; settings: overnight 25 °C
Outline: as §1

[10] = target: K169A thrombin (Homo sapiens, UniProt P00734, K537A); assay: as above; assay type: biochemical; settings: overnight 25 °C
Outline: as §1

[11] = target: R173A thrombin (Homo sapiens, UniProt P00734, R541A); assay: as above; assay type: biochemical; settings: overnight 25 °C
Outline: as §1

[12] = target: R175A thrombin (Homo sapiens, UniProt P00734, R543A); assay: as above; assay type: biochemical; settings: overnight 25 °C
Outline: as §1

[13] = target: R233A thrombin (Homo sapiens, UniProt P00734, R608A); assay: as above; assay type: biochemical
Outline: as §1

[14] = target: K235A thrombin (Homo sapiens, UniProt P00734, K610A); assay: as above; assay type: biochemical; settings: overnight 25 °C
Outline: as §1

[15] = target: K236A thrombin (Homo sapiens, UniProt P00734, K611A); assay: as above; assay type: biochemical; settings: overnight 25 °C
Outline: as §1

[16] = target: K240A thrombin (Homo sapiens, UniProt P00734, K615A); assay: as above; assay type: biochemical; settings: overnight 25 °C
Outline: as §1

[17] = system: human plasma; assay: Human plasma clotting assay, activated partial thromboplastin time; assay type: biochemical
Outline: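 APTT on a fibrometer using a one-stage recalcification assay. Citrated human plasma, test compound or vehicle, and pre-warmed 0.2% ellagic acid were mixed and incubated 4 min. Clotting was started with 25 mM CaCl2 at 37 °C and clotting time recorded. Run in duplicate. A quadratic trend line gave the concentration that doubles APTT.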

[18] = system: human plasma; assay: Human plasma clotting assay, prothrombin time; assay type: biochemical; settings: citrated human plasma
Outline: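 PT on a fibrometer using a one-stage recalcification assay. Test compound or vehicle was mixed with citrated human plasma and incubated 30 s at 37 °C. Pre-warmed reconstituted thromboplastin was then added and clotting time recorded. Run in duplicate. A quadratic trend line gave the concentration that doubles PT.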

[19] = target: thrombin (Homo sapiens, UniProt P00734); assay: Sequential inhibition of thrombin by 9a and PPACK; assay type: biochemical; settings: PPACK added following inhibition by 9a (Figure S10)
[20] = Water solubility; assay type: physicochemical; settings: devoid of any sulfate group
[21] = [9a] 0.63 μM, 2 hr incubation at 37°C
[22] = [9a] 0.63 μM, overnight incubation at 25°C
[23] = [9a] 1.53 μM, 2 hr incubation at 37°C
[24] = [9a] 1.80 μM, overnight incubation at 25°C
[25] = [9a] 3.60 μM, 2 hr incubation at 37°C
[26] = [9a] 3.60 μM, overnight incubation at 25°C
[27] = [9a] 9.90 μM, 2 hr incubation at 37°C
[28] = Heparin (UFH) 4.2 μM, overnight 25 °C
[29] = Heparin (UFH) 25.0 μM, overnight 25 °C
[30] = Heparin (UFH) 42.6 μM, overnight 25 °C
[31] = Hirugen peptide (HirP) 5 nM, overnight 25 °C
[32] = Hirugen peptide (HirP) 15 nM, overnight 25 °C
[33] = Octasaccharide H8 1.0 μM, overnight 25 °C
[34] = Octasaccharide H8 3.0 μM, overnight 25 °C
[35] = Octasaccharide H8 10 μM, overnight 25 °C
[36] = Octasaccharide H8 20 μM, overnight 25 °C
[37] = γ′-Fibrinogen peptide (FibP) 0.2 μM, overnight 25 °C
[38] = γ′-Fibrinogen peptide (FibP) 0.65 μM, overnight 25 °C
[39] = γ′-Fibrinogen peptide (FibP) 2.0 μM, overnight 25 °C
[40] = γ′-Fibrinogen peptide (FibP) 6.5 μM, overnight 25 °C

SMILES: N=C(N)NCCC[C@H](NC(=O)[C@@H]1CCCN1C(=O)[C@H](N)Cc1ccccc1)C(=O)CCl [PPACK, D-Phe-Pro-Arg-chloromethylketone]
thrombin activity after sequential inhibition [19]: totally inactive

SMILES: CCOC(=O)c1c(COc2cc3c(C(=O)OCC)c(COc4cc5c(C(=O)O)c(C)oc5cc4OC)oc3cc2OC)oc2cc(OC)c(O)cc12 [compound 12]
water solubility [20]: fairly good water solubility

SMILES: C=CCOC(=O)c1c(C)oc2cc(OC)c(OCc3oc4cc(OC)c(OCc5oc6cc(OC)c(OS(=O)(=O)[O-])cc6c5C(=O)OCC)cc4c3C(=O)OCC)cc12.[Na+] [compound 13]
HS (Hill slope) [1]: 3.5 ± 1.2
logIC50 [1]: −4.51 ± 0.06
fold decrease in potency from 9a [1]: 46 fold

SMILES: CCOC(=O)c1c(COc2cc3c(C(=O)O)c(C)oc3cc2OC)oc2cc(OC)c(OCc3oc4cc(OC)c(OS(=O)(=O)[O-])cc4c3C(=O)OCC)cc12.[Na+] [compound 14]
fold reduction in potency from 13 ([1]; allyl ester to carboxylic acid): 2 fold
HS (Hill slope) [1]: 1.0 ^c
logIC50 [1]: −4.18 ± 0.17

SMILES: CCOC(=O)c1c(C)oc2cc(OC)c(OCc3oc4cc(OC)c(OCc5oc6cc(OC)c(OCc7oc8cc(OC)c(OS(=O)(=O)[O-])cc8c7C(=O)OCC)cc6c5C(=O)OCC)cc4c3C(=O)OCC)cc12.[Na+] [compound 17]
HS (Hill slope) [1]: 1.0 ^c
logIC50 [1]: −3.80 ± 0.15
fold decrease in potency from 9a [1]: ~236 fold and 225 fold

SMILES: CCOC(=O)c1c(C)oc2cc(OC)c(OCc3oc4cc(OC)c(OCc5oc6cc(OS(=O)(=O)[O-])c(OC)cc6c5C(=O)OCC)cc4c3C(=O)OCC)cc12.[Na+] [compound 23]
HS (Hill slope) [1]: 1.2 ± 0.3
logIC50 [1]: −3.81 ± 0.13

Further lines, with some results ahead:

logIC50 [1]: −6.17 ± 0.03
reduction in KM and VMAX ([2]; 25 °C): 0.86–1.2 fold per μM
reduction in KM and VMAX ([2]; 37 °C): 0.4–0.6 fold per μM
Km ([2]; [9a] 0.36 μM, overnight incubation at 25°C): 11.1 ± 2.5 µM
Km [2, 21]: 6.7 ± 2.3 µM
VMAX [2, 21]: 72 ± 8 mAU/min
Km [2, 22]: 7.7 ± 1.3 µM
VMAX [2, 22]: 69 ± 3 mAU/min
Km [2, 23]: 2.2 ± 0.8 µM
VMAX [2, 23]: 30 ± 2 mAU/min
Km [2, 24]: 3.2 ± 0.5 µM
VMAX [2, 24]: 35 ± 1 mAU/min
Km [2, 25]: 2.7 ± 0.6 µM
VMAX [2, 25]: 25 ± 1 mAU/min
Km [2, 26]: 3.1 ± 0.6 µM
VMAX [2, 26]: 19 ± 1 mAU/min
Km [2, 27]: 1.9 ± 0.6 µM
VMAX [2, 27]: 15 ± 0.8 mAU/min
mechanism of thrombin inhibition ([2]; both incubation conditions): primarily uncompetitive
logIC50 ([3]; 0 μM competitor): −6.17 ± 0.03
ΔY ([3]; 0 μM competitor): 79 ± 9%
HS [3, 28]: 2.2 ± 0.4
ΔY [3, 28]: 71 ± 7%
HS ([3]; Heparin (UFH) 12.8 μM, overnight 25 °C): 1.8 ± 0.2
HS [3, 29]: 1.7 ± 0.2
ΔY [3, 29]: 81 ± 10%
HS [3, 30]: 1.2 ± 0.2
ΔY [3, 30]: ~90 ^c %
ΔY ([3]; Hirugen peptide (HirP) 3 nM, overnight 25 °C): 44 ± 2%
HS [3, 31]: 2.4 ± 0.3
ΔY [3, 31]: 46 ± 2%
HS [3, 32]: 3.0 ± 0.7
ΔY [3, 32]: 43 ± 1%
HS [3, 33]: 2.3 ± 0.3
ΔY [3, 33]: 58 ± 3%
HS [3, 34]: 2.6 ± 0.6
ΔY [3, 34]: 54 ± 4%
HS [3, 35]: 2.8 ± 0.4
ΔY [3, 35]: 50 ± 2%
HS [3, 36]: 2.6 ± 0.5
ΔY [3, 36]: 49 ± 2%
HS [3, 37]: 2.4 ± 0.3
ΔY [3, 37]: 73 ± 8%
HS [3, 38]: 2.1 ± 0.3
ΔY [3, 38]: 71 ± 8%
HS [3, 39]: 3.3 ± 0.6
ΔY [3, 39]: 67 ± 4%
HS [3, 40]: 2.1 ± 0.6
ΔY [3, 40]: 65 ± 7%
HS [4]: 3.4 ± 0.5 ^b
ΔY [4]: 49 ± 2%
HS [5]: 1.8 ± 0.3
ΔY [5]: 66 ± 6%
HS [6]: 2.6 ± 0.5
ΔY [6]: 47 ± 3%
HS [7]: 2.1 ± 0.6
ΔY [7]: 55 ± 6%
HS [8]: 1.8 ± 0.5
ΔY [8]: 65 ± 11%
HS [9]: 1.1 ± 0.3
ΔY [9]: 61 ± 8%
HS [10]: 2.1 ± 0.2
ΔY [10]: 59 ± 3%
HS [11]: 2.4 ± 0.7
ΔY [11]: 62 ± 8%
ΔY [12]: 37 ± 3%
fold loss in potency (defect) vs recombinant wild-type ([13]; Arg233Ala thrombin): ~ 3 fold
ΔY ([13]; R233A, overnight 25 °C): 44 ± 2%
ΔY [14]: 50 ± 1%
HS [15]: 3.0 ± 0.3
ΔY [15]: 52 ± 1%
HS [16]: 2.3 ± 0.4
ΔY [16]: 49 ± 3%
SMILES: CCOC(=O)c1c(C)oc2cc(OC)c(OCc3oc4cc(OC)c(OCc5oc6cc(OC)c(OS(=O)(=O)[O-])cc6c5C(=O)OCC)cc4c3C(=O)OCC)cc12.[Na+] [9a]
times less potent in plasma anticoagulation than sulfated LMWLs ([17]; LMWLs from ref 15): 10 times
concentration required for a 2-fold increase in APTT ([17]; citrated human plasma): 139 µM
concentration required for a 2-fold increase in PT [18]: 568 µM

HS (Hill slope) [1]: 1.0 ^c
logIC50 [1]: −5.69 ± 0.13
SMILES: CCOC(=O)c1c(C)oc2cc(OC)c(OCc3oc4cc(OC)c(OCc5oc6cc(OC)c(OS(=O)(=O)[O-])cc6c5C(=O)OC)cc4c3C(=O)OCC)cc12.[Na+] [9b]

HS (Hill slope) [1]: 2.1 ± 0.5
logIC50 [1]: −3.78 ± 0.07
SMILES: CCOC(=O)c1c(C)oc2cc(OC)c(OCc3oc4cc(OC)c(OCc5oc6cc(OC)c(OS(=O)(=O)[O-])cc6c5C(=O)OC(C)(C)C)cc4c3C(=O)OCC)cc12.[Na+] [9c]

fold decrease in potency from 9a [1]: > 500 fold
SMILES: CCOC(=O)c1c(C)oc2cc(OC)c(OCc3oc4cc(OC)c(OCc5oc6cc(OC)c(OS(=O)(=O)[O-])cc6c5C(=O)OCCOC)cc4c3C(=O)OCC)cc12.[Na+] [9d]

HS (Hill slope) [1]: 2.3 ± 1.2
logIC50 [1]: −5.23 ± 0.11
fold decrease in potency from 9a [1]: 8.6 fold
SMILES: CCOC(=O)c1c(C)oc2cc(OC)c(OCc3oc4cc(OC)c(OCc5oc6cc(OCC)c(OS(=O)(=O)[O-])cc6c5C(=O)OCC)cc4c3C(=O)OCC)cc12.[Na+] [9f]

logIC50 [1]: ~ −4.0 ^d
fold decrease in potency from 9a [1]: 148 fold
SMILES: CCOC(=O)c1c(C)oc2cc(OC)c(OCc3oc4cc(OC)c(OCc5oc6cc(OC(C)C)c(OS(=O)(=O)[O-])cc6c5C(=O)OCC)cc4c3C(=O)OCC)cc12.[Na+] [9g]

Source: publication PMC3717983 (Journal of medicinal chemistry, 2013)
